Measurements: ChEMBL document CHEMBL4257556, “Novel 1,3,4-thiadiazole-chalcone hybrids containing catechol moiety: synthesis, antioxidant activity, cytotoxicity and DNA interaction studies” (Medchemcomm, 2018)
Calls of active or inactive are those of the source. The calls are words filed in the database; no cut-off is given here.

Experiments:
[1] = Antioxidant activity assessed as DPPH free radical scavenging activity after 30 mins; type: functional
Outline: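 DPPH (0.05 mM in methanol) mixed with equal volume of compound (DMSO solution diluted in methanol), kept in dark at room temperature 30 min; absorbance at 517 nm, methanol control, ascorbic acid positive control. IC50 = concentration giving 50% of maximum scavenging; mean ± SD of independent triplicate experiments.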

HeLa [2] = experiment: Prooxidant activity in human HeLa cells assessed as increase in H2O2-induced reactive oxygen species at 10 uM preincubated for 24 hrs followed by H2O2 addition and measured after 30 mins by dichlorofluorescein dye-based flow cytometric method; type: functional, cell-based
Outline: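 HeLa cells pretreated 24 h with 10 μM compound, washed, loaded with 30 μM DCFH-DA in PBS 45 min at 37 °C. One portion read directly (endogenous ROS); other portion exposed to 10 mM H2O2 30 min at 37 °C. DCF green fluorescence by flow cytometry, 20 000 events per sample; mean ± SD of two independent experiments.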

HeLa [3] = experiment: Cytotoxicity against human HeLa cells assessed as decrease in cell survival after 72 hrs by MTT assay; type: functional, cell-based
Outline: (§1)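 HeLa (2000/well), A549 and MRC-5 (5000/well) seeded 20 h before treatment; HL-60 (7000/well) 2 h before. Five concentrations (6.25–100 μM or 3.125–50 μM) from 5 mM DMSO stocks, final DMSO ≤1%, 72 h; survival by MTT. Cisplatin positive control; three independent experiments in triplicate.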

HL-60 = experiment: Cytotoxicity against human HL60 cells assessed as decrease in cell survival after 72 hrs by MTT assay; type: functional, cell-based; settings: HL-60, 72 h; outline: as §1
A549 = experiment: Cytotoxicity against human A549 cells assessed as decrease in cell survival after 72 hrs by MTT assay; type: functional, cell-based; settings: A549, 72 h; outline: as §1
MRC5 [4] = experiment: Cytotoxicity against human MRC5 cells assessed as decrease in cell survival after 72 hrs by MTT assay; type: cell-based; settings: MRC5, 72 h; outline: as §1
HeLa [5] = experiment: Cell cycle arrest in human HeLa cells assessed as accumulation at sub-G1 phase at IC50 and 2 times IC50 after 24 hrs by propidium iodide staining-based flow cytometric method; type: functional
Outline: (§2)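 HeLa cells treated 24 h at IC50 or 2×IC50 (from 72 h assay), fixed in 70% ethanol, stored at –20 °C ≥1 week, RNase A 30 min 37 °C, propidium iodide stained; flow cytometry, 10 000 gated events. Mean ± SD of three independent experiments; one-way ANOVA with Dunnett's post-test, p < 0.05.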

HeLa [6] = experiment: Cell cycle arrest in human HeLa cells assessed as accumulation at G2/M phase at 2 times IC50 after 24 hrs by propidium iodide staining-based flow cytometric method; type: functional; outline: as §2
HeLa [7] = experiment: Cell cycle arrest in human HeLa cells assessed as decrease in cell levels at G1 phase at 2 times IC50 after 24 hrs by propidium iodide staining-based flow cytometric method; type: functional; outline: as §2
HeLa [8] = experiment: Cell cycle arrest in human HeLa cells assessed as accumulation at sub-G1 phase at 2 times IC50 after 24 hrs in presence of caspase-3 inhibitor Z-DEVD-FMK by propidium iodide-staining based flow cytometric method; type: functional
Outline: (§3)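 HeLa cells pretreated 2 h with 40 μM peptide caspase inhibitor (Z-DEVD-FMK caspase-3, Z-IETD-FMK caspase-8 or Z-LEHD-FMK caspase-9), then exposed to 2×IC50 compound; subG1 fraction by propidium iodide flow cytometry, compared with samples lacking inhibitor.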

HeLa [9] = experiment: Cell cycle arrest in human HeLa cells assessed as accumulation at sub-G1 phase at 2 times IC50 after 24 hrs in presence of caspase-9 inhibitor Z-LEHD-FMK by propidium iodide-staining based flow cytometric method; type: functional; outline: as §3
HeLa [10] = experiment: Cell cycle arrest in human HeLa cells assessed as accumulation at sub-G1 phase at 2 times IC50 after 24 hrs in presence of caspase-8 inhibitor Z-IETD-FMK by propidium iodide-staining based flow cytometric method; type: functional; outline: as §3
HeLa [11] = experiment: Downregulation of MMP2 gene expression in human HeLa cells at 10 uM after 24 hrs by RT-qPCR method; type: functional, cell-based
HeLa [12] = experiment: Downregulation of TIMP3 gene expression in human HeLa cells at 10 uM after 24 hrs by RT-qPCR method; type: functional, cell-based
HeLa [13] = experiment: Upregulation of MMP9 gene expression in human HeLa cells at 10 uM after 24 hrs by RT-qPCR method; type: functional, cell-based
HeLa [14] = experiment: Downregulation of VEGFA gene expression in human HeLa cells at 10 uM after 24 hrs by RT-qPCR method; type: functional, cell-based
HeLa [15] = experiment: Downregulation of miR-21 expression in human HeLa cells at 10 uM after 24 hrs by RT-qPCR method; type: functional, cell-based
HeLa [16] = experiment: Downregulation of miR-155 expression in human HeLa cells at 10 uM after 24 hrs by RT-qPCR method; type: functional, cell-based
HeLa [17] = experiment: Downregulation of miR-133b expression in human HeLa cells at 10 uM after 24 hrs by RT-qPCR method; type: functional, cell-based
HeLa [18] = experiment: Upregulation of miR-206 expression in human HeLa cells at 10 uM after 24 hrs by RT-qPCR method; type: functional, cell-based
Calf thymus DNA [19] = experiment: Binding affinity to calf thymus DNA at 10 to 40 uM after 90 mins by UV/visible spectrophotometric analysis; type: nucleic-acid assay; settings: Bos taurus
Outline: (§4)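 CT-DNA stock in 10 mM Tris-HCl pH 7.9 (A260/A280 1.89–2.01; concentration from ε260 6600 M–1 cm–1). Compound (10, 20 or 40 μM) plus CT-DNA (95 μM) in 40 mM bicarbonate pH 8.4, 37 °C 90 min; spectra 200–800 nm. Hyper/hypochromism at 259 nm from bound versus summed free compound and DNA extinction; triplicate.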

Calf thymus DNA [20] = experiment: Binding affinity to calf thymus DNA assessed as hypochromism at 10 to 20 uM after 90 mins by UV/visible spectrophotometric analysis; type: nucleic-acid assay; settings: Bos taurus; outline: as §4
Calf thymus DNA [21] = experiment: Binding affinity to calf thymus DNA assessed as hypochromism at 40 uM after 90 mins by UV/visible spectrophotometric analysis; type: nucleic-acid assay; settings: Bos taurus; outline: as §4
Calf thymus DNA [22] = experiment: Binding affinity to calf thymus DNA after 90 mins by spectroscopic titration method; type: nucleic-acid assay; settings: Bos taurus
Outline: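 Compound fixed at 40 μM titrated with CT-DNA (2.2–13 × 10–5 M) in 40 mM bicarbonate pH 8.4 after 90 min at 37 °C; absorbance at 259 nm per DNA level. Kb from slope/intercept ratio of [DNA]/(εa–εf) versus [DNA] plot; triplicate assays.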

Calf thymus DNA [23] = experiment: Displacement of Hoechst 33258 from calf thymus DNA assessed as fluorescence intensity of compound-DNA complex at 22 uM by fluorescence spectrophotometric analysis relative to control; type: nucleic-acid assay; settings: Bos taurus
Outline: (§5)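 CT-DNA 100 μM (per phosphate) in 40 mM bicarbonate pH 8.4 pretreated 20 min with Hoechst 33258 (28 μM final), then compound added stepwise. Excitation 350 nm, emission 390–550 nm, read at 444 nm, 10 nm slits; H–DNA as control. Quenching constant K by Stern–Volmer, I0/I versus r = [compound]/[DNA]; triplicate.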

Calf thymus DNA [24] = experiment: Displacement of Hoechst 33258 from calf thymus DNA assessed as quenching constant by fluorescence spectrophotometric analysis; type: nucleic-acid assay; settings: Bos taurus; outline: as §5
MRC5 [25] = experiment: Induction of DNA damage in human MRC5 cells assessed as formation of DNA breaks at 25 uM after 24 hrs by comet assay relative to control; type: functional
Outline: (§6)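 MRC-5 cells exposed 24 h to 3.125–25 μM compound; DNA damage scored as % tail DNA (tail intensity) by comet assay. PBS negative control; H2O2 50 μM 5 min in-gel positive control. Triplicate, repeated twice; mean ± SD.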

MRC5 [26] = experiment: Induction of DNA damage in human MRC5 cells assessed as formation of DNA breaks after 24 hrs by comet assay; type: functional, cell-based; outline: as §6
DNA [27] = experiment: Induction of Escherichia coli pUC19 DNA cleavage at 0.05 to 0.4 mM after 90 mins by agarose gel electrophoresis method; type: nucleic-acid assay
Outline: (§7)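 Plasmid pUC19 (from E. coli XL1 blue; 460 ng, 12 nM) incubated with compound (0.05–0.4 mM; from 2 mM DMSO stock) in 20 μL 40 mM bicarbonate pH 8.4 at 37 °C for 90 min; 1% agarose gel in TAE at 80 V, ethidium bromide staining, UV at 312 nm; supercoiled/nicked/linear forms scored.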

DNA [28] = experiment: Reversal of Fe2+-induced Escherichia coli pUC19 DNA cleavage at 1:1 compound to Fe2+ mole ratio after 90 mins by agarose gel electrophoresis method; type: functional
Outline: (§8)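 Compound (4 μL of 2 mM) preincubated with FeSO4 (1 or 2 μL of 8 mM; compound:Fe 1:1 or 1:2) in bicarbonate buffer 60 min at 37 °C, then pUC19 added for another 90 min; products resolved on 1% agarose gel, ethidium bromide stained.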

DNA [29] = experiment: Reversal of Fe2+-induced Escherichia coli pUC19 DNA cleavage at 1:2 compound to Fe2+ mole ratio after 90 mins by agarose gel electrophoresis method; type: functional; outline: as §8
EA.hy 926 = experiment: Antiangiogenic activity in human EAhy926 cells assessed as inhibition of tubular structures formation at IC20 after 20 hrs by inverted phase-contrast microscopic method; type: functional, cell-based
DNA [30] = experiment: Induction of Escherichia coli pUC19 DNA cleavage after 90 mins by agarose gel electrophoresis method; type: nucleic-acid assay; outline: as §7
Calf thymus DNA [31] = experiment: Binding affinity to calf thymus DNA assessed as hyperchromism at 10 to 20 uM after 90 mins by UV/visible spectrophotometric analysis; type: nucleic-acid assay; settings: Bos taurus; outline: as §4

SMILES	IC50 [1] [µM]	Activity (HeLa [2])	IC50 (HeLa [3]) [µM]	IC50 (HL-60) [µM]	IC50 (A549) [µM]	IC50 (MRC5 [4]) [µM]	Activity (HeLa [5])	Activity (HeLa [6])	Activity (HeLa [8])	Activity (HeLa [9])	Activity (HeLa [10])	Activity (HeLa [11])	Activity (HeLa [12])	Activity (HeLa [13])	Activity (HeLa [14])	Activity (HeLa [15])	Activity (HeLa [16])	Activity (HeLa [17])	Activity (HeLa [18])	Activity (Calf thymus DNA [19])	further results
O=C(/C=C/c1ccc(C(=O)Nc2nnc(-c3ccc(O)c(O)c3)s2)cc1)c1ccccc1	12	Active	9.37	8.4	42.8	36	Active	Active	inactive	inactive	inactive	Active	Active	Active	inactive	Active	Active	Active	Active	Active	Activity (HeLa [7]): Active; Activity (Calf thymus DNA [20]): 13%; Activity (Calf thymus DNA [21]): inactive; Kb (Calf thymus DNA [22]): 1.09 ×10³ /M; Activity (Calf thymus DNA [23]): 58%; K (Calf thymus DNA [24]): 3.3; Activity (MRC5 [25]): 45%; Activity (MRC5 [26]): Dose-dependent effect; Activity (DNA [27]): inactive; Activity (DNA [28]): Active; Activity (DNA [29]): Active
COc1cccc(C(=O)/C=C/c2ccc(C(=O)Nc3nnc(-c4ccc(O)c(O)c4)s3)cc2)c1	10.3	Active	9.98	9.92	92.1	42.5	Active	Active	inactive	inactive	inactive	Active	Active	Active	Active	inactive	Active	Active	Active	Active	inhibition (EA.hy 926): Active; Activity (Calf thymus DNA [20]): 2.4%; Kb (Calf thymus DNA [22]): 0.71 ×10³ /M; Activity (Calf thymus DNA [23]): 55%; K (Calf thymus DNA [24]): 3.95; Activity (MRC5 [25]): 20%; Activity (MRC5 [26]): Dose-dependent effect; Activity (DNA [30]): inactive; Activity (DNA [28]): Active; Activity (DNA [29]): Active
O=C(Nc1nnc(-c2ccc(O)c(O)c2)s1)c1ccc(/C=C/C(=O)c2cccs2)cc1	11.1	inactive	12.7	15.7	47.9	68.5	Active	Active	inactive	inactive	inactive	Active	Active	Active	Active	Active	Active	Active	inactive	Active	Activity (HeLa [7]): Active; inhibition (EA.hy 926): Active; Activity (Calf thymus DNA [31]): Active; Kb (Calf thymus DNA [22]): 1.01 ×10³ /M; Activity (Calf thymus DNA [23]): 51%; K (Calf thymus DNA [24]): 4.66; Activity (MRC5 [25]): 25%; Activity (MRC5 [26]): Dose-dependent effect; Activity (DNA [30]): inactive; Activity (DNA [28]): Active; Activity (DNA [29]): Active
